Most compounds without a hit are left out; they make up all but 4.3% or so of the library.
ALR inh: human ALR oxidase inhibition via reduced H2O2. purified ALR, DTT oxidation, H2O2 HRP-luminol luminescence. inhibition, % (concentration not given with the values). AID 485317. 3.8% of 290,000 active. P55789;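 active = mean replicate inhibition above about 79%, with every replicate also reaching it, limit read from the data; inconclusive = only one of the two criteria met; inactive = mean below limit and not every replicate reaching it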
Target sequence (P55789 whole entry, looked up): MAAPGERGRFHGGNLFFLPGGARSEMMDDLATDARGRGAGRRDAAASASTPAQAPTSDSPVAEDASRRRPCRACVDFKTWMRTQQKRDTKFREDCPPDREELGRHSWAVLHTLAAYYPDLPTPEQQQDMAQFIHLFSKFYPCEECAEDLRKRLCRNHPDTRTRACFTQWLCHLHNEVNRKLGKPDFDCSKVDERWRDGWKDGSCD
PREPL inhibitor: human PREPL enzyme inhibition; Q4J6C6; recombinant PREPL, fluorescence polarization activity-based probe; inhibition, % at 5.96 µM; 0.68% of 320,000 active; AID 2751; in the data active = inhibition above about 43%;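 also: 0% = enzyme with DMSO and 100% = wells lacking enzyme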
UBC13 polyUb: human UBC13 polyubiquitination inhibition. UBC13 polyubiquitin chain formation, TR-FRET. inhibition, % at 20 µM. 0.47% of 330,000 active. AID 485273; in the data active = inhibition above about 45%, passing the limit was not always enough; inconclusive = no clear call, values can overlap the other calls
Target sequence (P61088 whole entry, looked up): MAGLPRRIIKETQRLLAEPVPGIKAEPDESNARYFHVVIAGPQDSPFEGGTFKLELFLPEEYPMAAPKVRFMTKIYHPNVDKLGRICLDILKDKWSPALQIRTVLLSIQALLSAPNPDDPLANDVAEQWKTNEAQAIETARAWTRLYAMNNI
Rin1 Abl inh: inhibitors of human Rin1-Abl protein interaction | P00519+Q13671 | TR-FRET Rin1/Abl binding, biochemical | inhibition, % at 7.35 µM | 0.4% of 360,000 active | AID 588664; in the data active = inhibition above about 5%, passing the limit was not always enough
RBBP9 inh: blocks human serine hydrolase RBBP9; O75884; recombinant RBBP9, FP-Rh probe fluorescence polarization; inhibition, % at 7.94 µM; 0.2% of 220,000 active; AID 1515;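 active = inhibition above the campaign mean of all tested compounds plus 3 SD, cut at about 14% in these data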;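 also: plate controls were DMSO wells with RBBP9 for no effect and wells lacking RBBP9 protein for full effect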
Target sequence (O75884 whole entry, looked up): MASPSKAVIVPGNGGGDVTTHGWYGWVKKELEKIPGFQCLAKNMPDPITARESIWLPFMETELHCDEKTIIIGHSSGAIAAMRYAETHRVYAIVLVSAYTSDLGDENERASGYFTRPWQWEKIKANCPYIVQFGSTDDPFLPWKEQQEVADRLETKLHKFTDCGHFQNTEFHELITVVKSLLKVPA
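Assay system: recombinant human RBBP9; Reagent: Serine-hydrolase probe FP-Rh, 375 nM pre-mixing; Doses: 7.94 µM single dose, 0.794% DMSO; Incubation: 30 min then 45 min, 25 °C; Detection: fluorescence polarization (mP), excitation 525 nm, emission 598 nm; Evaluation: percent inhibition from mP, scaled between DMSO and no-protein wells.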
UBC9 SUMO inh: SUMOylation inhibition; HTRF SUMOylation assay, SAE1/SAE2 + UBC9, in vitro; AID 2006; 0.36% of 290,000 active; P63279; inhibition, % at 35 µM; in the data active = inhibition above about 50%, passing the limit was not always enough; inconclusive = no clear call, values can overlap the other calls
* = called active by the depositor.

Results for O=C(O)/C(=C\c1ccc(Cl)cc1)c1ccc(S(=O)(=O)N2CCCC2)s1 ?
ALR inh: 98*; PREPL inhibitor: 2; UBC13 polyUb: -16; Rin1 Abl inh: 1

What do the screens show for `COc1ccc(-n2ccnc(SCC(=O)NCc3ccccc3Cl)c2=O)cc1`?
ALR inh: 99*; PREPL inhibitor: 19; UBC13 polyUb: 13; Rin1 Abl inh: -2; UBC9 SUMO inh: 20

What do the screens show for `Cc1ccc(S(=O)(=O)CCC(=O)NCc2ccccc2)cc1`?
ALR inh: -4; PREPL inhibitor: -6; UBC13 polyUb: 1; Rin1 Abl inh: 2; RBBP9 inh: -8; UBC9 SUMO inh: 2

Results for Cc1cccc(NC(=O)CC2SC(=O)N(c3ccccc3)C2=O)c1 (centres undefined) ?
ALR inh: 98*; PREPL inhibitor: 8; UBC13 polyUb: 3; Rin1 Abl inh: 2; RBBP9 inh: -2; UBC9 SUMO inh: -4

Results for Oc1ccc(-c2cn3ccccc3n2)cc1O ?
ALR inh: 99*; PREPL inhibitor: 2; UBC13 polyUb: -3; Rin1 Abl inh: -1; UBC9 SUMO inh: -5

Results for COc1ccc(C(=O)NCc2nnc(SCC(=O)Nc3nnc(C)s3)o2)cc1 ?
ALR inh: 99*; PREPL inhibitor: -4; UBC13 polyUb: -2; Rin1 Abl inh: -2; RBBP9 inh: -2; UBC9 SUMO inh: 5

Results for C=CCn1c(SCc2ccccc2F)nc2cc(C(=O)O)ccc2c1=O ?
ALR inh: 98*; PREPL inhibitor: -4; UBC13 polyUb: 2; Rin1 Abl inh: -3; UBC9 SUMO inh: 11

What do the screens show for `O=C(CC1SC(=O)N(c2ccccc2)C1=O)Nc1ccccc1` (centres undefined)?
ALR inh: 98*; PREPL inhibitor: -2; UBC13 polyUb: 12; Rin1 Abl inh: 1; RBBP9 inh: -4; UBC9 SUMO inh: -2

What do the screens show for `Cc1[nH]n(-c2ccccc2)c(=O)c1C(C[N+](=O)[O-])c1ccccc1Cl` (centres undefined)?
ALR inh: -20; PREPL inhibitor: 3; UBC13 polyUb: -34; Rin1 Abl inh: 2; RBBP9 inh: -4; UBC9 SUMO inh: 22

How did Cc1c(N(C)S(=O)(=O)c2cc(C(=O)NCC3CCCO3)ccc2Cl)c(=O)n(-c2ccccc2)n1C (centres undefined) do in these assays?
ALR inh: -4; PREPL inhibitor: 10; UBC13 polyUb: 1; Rin1 Abl inh: -2

How did CC1(c2nnc(-c3ccc(Cl)cc3)o2)CC(c2ccc([N+](=O)[O-])cc2)=NO1 (centres undefined) do in these assays?
PREPL inhibitor: -4; UBC13 polyUb: 13; Rin1 Abl inh: -1; UBC9 SUMO inh: 10

How did Cc1ccc([N+](=O)[O-])cc1S(=O)(=O)Nc1ccc(N2CCOCC2)cc1 do in these assays?
ALR inh: 99*; PREPL inhibitor: 19; UBC13 polyUb: -7; Rin1 Abl inh: 1; RBBP9 inh: 12; UBC9 SUMO inh: 1

Results for CS(=O)(=O)c1ccc(S(=O)(=O)N2CCC(CO)(CCCc3ccccc3)CC2)cc1 ?
ALR inh: -6; PREPL inhibitor: 11; UBC13 polyUb: 0; Rin1 Abl inh: -4; UBC9 SUMO inh: -1

What do the screens show for `CCOC(=O)[C@H]1[C@H]2COc3ccc(Br)cc3[C@H]2N2C(=O)CN(Cc3ccc(C)cc3)C(=O)[C@@]12C`?
Rin1 Abl inh: -3

What do the screens show for `Oc1c(Br)cc(Br)cc1/C=N/n1c(-c2ccccc2)n[nH]c1=S`?
PREPL inhibitor: 2; UBC13 polyUb: 0; Rin1 Abl inh: 2; UBC9 SUMO inh: 3

What do the screens show for `COc1ccccc1NC(=O)CSc1nc(O)cc(=O)[nH]1`?
ALR inh: 98*; PREPL inhibitor: -3; UBC13 polyUb: -1; Rin1 Abl inh: 1; RBBP9 inh: 1; UBC9 SUMO inh: 1

Results for CCOCCn1c(N2CCN(c3ccc(OC)cc3)CC2)nc2c1c(=O)n(C)c(=O)n2C ?
ALR inh: 91*; PREPL inhibitor: 29; UBC13 polyUb: 1; Rin1 Abl inh: 3; RBBP9 inh: -12; UBC9 SUMO inh: 10

How did O=[N+]([O-])c1ccccc1/C=N\N1CCN(Cc2ccccc2Cl)CC1 do in these assays?
ALR inh: 1; PREPL inhibitor: 4; UBC13 polyUb: -8; Rin1 Abl inh: -1; UBC9 SUMO inh: 1

How did Cc1cc(NC(=O)COC(=O)CCNS(=O)(=O)c2c(Cl)cccc2Cl)no1 do in these assays?
ALR inh: -5; PREPL inhibitor: 3; UBC13 polyUb: 0; Rin1 Abl inh: -1; RBBP9 inh: -2; UBC9 SUMO inh: 16

How did CCC1(c2ccccc2)NC(=O)N(CC(=O)NCc2ccc(OC)cc2)C1=O (centres undefined) do in these assays?
ALR inh: -3; PREPL inhibitor: 7; UBC13 polyUb: -1; Rin1 Abl inh: 2; UBC9 SUMO inh: 7

How did c1ccc(C(CN2CCOCC2)c2ccccc2)cc1 do in these assays?
ALR inh: -4; PREPL inhibitor: 2; UBC13 polyUb: 5; Rin1 Abl inh: -2; RBBP9 inh: -5; UBC9 SUMO inh: -4

What do the screens show for `COc1ccc(C(C)=O)cc1CSC(=N)N`?
ALR inh: 99*; PREPL inhibitor: 7; UBC13 polyUb: 12; Rin1 Abl inh: 4; RBBP9 inh: -7; UBC9 SUMO inh: -23

Results for CCC(=O)Nc1c(-c2ccccc2)c(=O)c2ccccc2n1C ?
ALR inh: -11; PREPL inhibitor: -2; UBC13 polyUb: -10; Rin1 Abl inh: -2; RBBP9 inh: -3; UBC9 SUMO inh: 21

How did O=C(NCC(=O)N1CCN(c2ccccc2O)CC1)c1ccc(Br)o1 do in these assays?
ALR inh: 99*; PREPL inhibitor: 10; UBC13 polyUb: -1; Rin1 Abl inh: 7

Results for Cc1noc(NS(=O)(=O)c2ccc(NC(=O)CCN3C(=O)c4ccccc4C3=O)cc2)c1C ?
ALR inh: 94*; PREPL inhibitor: -4; UBC13 polyUb: 4; Rin1 Abl inh: 2; RBBP9 inh: -8; UBC9 SUMO inh: 1

How did Cc1cc(C)c(C#N)c(SCC(=O)Nc2ccc(S(=O)(=O)Nc3onc(C)c3C)cc2)n1 do in these assays?
ALR inh: 96*; PREPL inhibitor: 7; UBC13 polyUb: -2; Rin1 Abl inh: -1; RBBP9 inh: 6; UBC9 SUMO inh: 4

How did O=C(CCSc1ccc(F)cc1)NNC(=O)c1ccc([N+](=O)[O-])cc1 do in these assays?
ALR inh: -2; PREPL inhibitor: 13; UBC13 polyUb: -8; Rin1 Abl inh: 5

What do the screens show for `O=S(=O)(NCCCN1CCN(c2ccccc2F)CC1)c1cccc2cccnc12`?
ALR inh: 95*; PREPL inhibitor: 5; UBC13 polyUb: 4; Rin1 Abl inh: -2; RBBP9 inh: -2; UBC9 SUMO inh: -2

What do the screens show for `COc1ccc(CN(C)C(=O)c2ccccc2OCc2c(C)noc2C)c(OC)c1`?
ALR inh: -1; PREPL inhibitor: 13; UBC13 polyUb: 16; Rin1 Abl inh: 3

Results for CCCC(=O)Nc1ccc(-c2csc(NNC(C)=O)n2)cc1 ?
ALR inh: 99*; PREPL inhibitor: 12; UBC13 polyUb: -2; Rin1 Abl inh: -2; RBBP9 inh: -2; UBC9 SUMO inh: 8

Source: PubChem (several laboratories)
